Source: publication PMC7468319 (Acta Pharmacologica Sinica, 2019)

How the values were obtained:
BTK [1] = assay: Western blot, phosphorylation of BTK at Tyr223 in TMD8 cells; type: cell-based, human; settings: Tyr223, 4 h
PARP and caspase 3 = assay: Western blot of cleaved PARP and cleaved caspase 3; type: cell-based, human; settings: TMD8, Western blot
EGFR [2] = target: T1, EGFR (Homo sapiens, UniProt P00533); settings: read-out: IC50 against EGFR; in vitro enzymatic activity; cited from earlier work
T1 sequence (P00533 25-1210): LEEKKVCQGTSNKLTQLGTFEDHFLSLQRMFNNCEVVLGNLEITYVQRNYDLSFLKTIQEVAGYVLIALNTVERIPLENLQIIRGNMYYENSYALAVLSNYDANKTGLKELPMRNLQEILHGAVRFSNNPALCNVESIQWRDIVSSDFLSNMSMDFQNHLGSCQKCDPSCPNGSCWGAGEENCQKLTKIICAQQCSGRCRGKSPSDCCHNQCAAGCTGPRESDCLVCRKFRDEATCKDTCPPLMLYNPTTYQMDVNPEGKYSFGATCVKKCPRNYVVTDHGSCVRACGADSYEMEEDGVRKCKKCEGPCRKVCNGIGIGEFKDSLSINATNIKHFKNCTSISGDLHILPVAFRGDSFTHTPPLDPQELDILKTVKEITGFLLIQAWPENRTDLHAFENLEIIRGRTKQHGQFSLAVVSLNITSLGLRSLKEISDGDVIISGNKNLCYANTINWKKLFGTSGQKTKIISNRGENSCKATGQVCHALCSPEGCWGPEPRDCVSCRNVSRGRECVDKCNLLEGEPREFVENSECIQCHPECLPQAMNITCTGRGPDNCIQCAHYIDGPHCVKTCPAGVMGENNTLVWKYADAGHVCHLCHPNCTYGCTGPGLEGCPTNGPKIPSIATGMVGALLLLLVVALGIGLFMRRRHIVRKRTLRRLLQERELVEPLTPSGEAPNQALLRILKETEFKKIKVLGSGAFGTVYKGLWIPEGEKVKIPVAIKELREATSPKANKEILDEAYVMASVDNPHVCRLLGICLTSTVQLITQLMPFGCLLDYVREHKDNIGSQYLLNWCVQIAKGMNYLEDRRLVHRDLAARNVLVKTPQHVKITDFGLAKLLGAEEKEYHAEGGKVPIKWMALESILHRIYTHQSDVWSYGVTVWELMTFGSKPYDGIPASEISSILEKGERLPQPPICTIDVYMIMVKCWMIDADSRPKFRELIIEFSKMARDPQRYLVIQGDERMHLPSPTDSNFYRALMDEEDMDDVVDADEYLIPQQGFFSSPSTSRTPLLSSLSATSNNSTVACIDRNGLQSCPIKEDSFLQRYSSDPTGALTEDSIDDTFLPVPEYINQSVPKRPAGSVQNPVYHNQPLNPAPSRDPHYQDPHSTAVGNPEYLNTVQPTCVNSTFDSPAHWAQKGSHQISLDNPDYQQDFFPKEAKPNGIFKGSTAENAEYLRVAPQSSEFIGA

[3] = test system: Rb, phosphorylated Rb, and cyclin D1; assay: Western blot of G1 phase related proteins; type: cell-based, human; settings: TMD8, 48 h
TMD8 cells = assay: Annexin V-FITC apoptosis analysis by flow cytometry; type: cell-based, human; settings: TMD8, 72 h, untreated control 12.77%
panel of 35 kinases = assay: Kinase selectivity profile, panel of 35 kinases; type: biochemical; settings: 1000 nM
In short: (§1)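 ELISA-based kinase activity assay using commercially sourced recombinant kinases, with absorbance read at 490 nm. Each test compound was profiled at 1000 nM against a panel of 35 kinases, and percent inhibition was determined for each kinase.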

ErbB2 = ErbB2 (Homo sapiens, UniProt P04626); assay: Kinase selectivity ELISA at 1000 nM, ErbB2; type: biochemical
Sequence of ErbB2 (P04626 23-1255): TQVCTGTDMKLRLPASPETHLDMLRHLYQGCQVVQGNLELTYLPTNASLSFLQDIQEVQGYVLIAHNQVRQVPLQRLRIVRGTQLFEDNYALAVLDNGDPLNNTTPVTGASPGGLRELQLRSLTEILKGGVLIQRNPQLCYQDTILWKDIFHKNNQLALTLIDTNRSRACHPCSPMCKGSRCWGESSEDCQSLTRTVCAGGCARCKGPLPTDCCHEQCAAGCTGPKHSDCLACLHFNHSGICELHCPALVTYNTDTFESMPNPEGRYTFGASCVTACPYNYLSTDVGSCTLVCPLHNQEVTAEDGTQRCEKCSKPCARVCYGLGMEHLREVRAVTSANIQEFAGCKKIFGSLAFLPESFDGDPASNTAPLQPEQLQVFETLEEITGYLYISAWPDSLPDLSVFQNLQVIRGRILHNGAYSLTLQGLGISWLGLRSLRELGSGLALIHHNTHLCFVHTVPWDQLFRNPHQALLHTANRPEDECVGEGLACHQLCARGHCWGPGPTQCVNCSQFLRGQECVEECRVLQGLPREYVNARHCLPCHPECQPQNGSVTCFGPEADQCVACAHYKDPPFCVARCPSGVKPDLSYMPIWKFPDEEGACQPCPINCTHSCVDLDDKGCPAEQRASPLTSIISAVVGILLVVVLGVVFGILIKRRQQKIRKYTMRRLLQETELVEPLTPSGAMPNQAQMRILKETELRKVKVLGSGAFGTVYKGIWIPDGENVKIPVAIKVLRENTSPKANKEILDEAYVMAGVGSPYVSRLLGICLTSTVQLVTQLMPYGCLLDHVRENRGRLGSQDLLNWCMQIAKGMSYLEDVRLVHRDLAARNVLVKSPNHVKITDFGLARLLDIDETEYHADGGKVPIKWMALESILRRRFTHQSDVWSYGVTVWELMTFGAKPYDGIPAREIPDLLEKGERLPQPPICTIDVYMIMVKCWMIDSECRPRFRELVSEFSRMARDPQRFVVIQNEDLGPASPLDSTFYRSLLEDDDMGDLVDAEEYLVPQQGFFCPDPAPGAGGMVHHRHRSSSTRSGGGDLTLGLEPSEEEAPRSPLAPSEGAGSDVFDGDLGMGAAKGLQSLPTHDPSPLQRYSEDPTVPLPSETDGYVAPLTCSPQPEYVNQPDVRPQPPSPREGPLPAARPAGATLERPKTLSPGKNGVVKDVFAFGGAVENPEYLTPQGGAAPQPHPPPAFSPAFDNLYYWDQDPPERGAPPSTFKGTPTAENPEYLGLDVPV
In short: as §1

BTK [4] = target: BTK (Homo sapiens, UniProt Q06187); type: biochemical
Sequence of BTK (Homo sapiens, UniProt Q06187) (Q06187 whole entry): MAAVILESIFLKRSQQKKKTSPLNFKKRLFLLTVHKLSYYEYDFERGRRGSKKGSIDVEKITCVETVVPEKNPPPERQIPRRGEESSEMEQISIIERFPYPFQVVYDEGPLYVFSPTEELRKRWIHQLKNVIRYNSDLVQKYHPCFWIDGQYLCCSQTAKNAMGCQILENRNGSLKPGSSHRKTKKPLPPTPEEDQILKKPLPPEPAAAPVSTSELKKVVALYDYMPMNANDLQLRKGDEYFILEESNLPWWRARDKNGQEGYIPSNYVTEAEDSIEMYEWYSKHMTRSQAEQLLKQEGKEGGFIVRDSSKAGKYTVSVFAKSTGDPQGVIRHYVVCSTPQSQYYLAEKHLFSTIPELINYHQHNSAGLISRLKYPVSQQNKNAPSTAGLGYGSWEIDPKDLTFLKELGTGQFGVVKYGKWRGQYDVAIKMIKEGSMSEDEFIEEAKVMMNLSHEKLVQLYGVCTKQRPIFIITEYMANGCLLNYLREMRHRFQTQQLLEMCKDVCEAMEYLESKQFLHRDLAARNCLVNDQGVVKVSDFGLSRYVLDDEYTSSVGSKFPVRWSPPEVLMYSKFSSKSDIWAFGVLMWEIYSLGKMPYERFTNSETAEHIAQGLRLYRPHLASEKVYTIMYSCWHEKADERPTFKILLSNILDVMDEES

ITK = target: T2, ITK (Homo sapiens, UniProt Q08881); assay: Kinase selectivity ELISA at 1000 nM, ITK; type: biochemical
T2 sequence (Q08881 1-620): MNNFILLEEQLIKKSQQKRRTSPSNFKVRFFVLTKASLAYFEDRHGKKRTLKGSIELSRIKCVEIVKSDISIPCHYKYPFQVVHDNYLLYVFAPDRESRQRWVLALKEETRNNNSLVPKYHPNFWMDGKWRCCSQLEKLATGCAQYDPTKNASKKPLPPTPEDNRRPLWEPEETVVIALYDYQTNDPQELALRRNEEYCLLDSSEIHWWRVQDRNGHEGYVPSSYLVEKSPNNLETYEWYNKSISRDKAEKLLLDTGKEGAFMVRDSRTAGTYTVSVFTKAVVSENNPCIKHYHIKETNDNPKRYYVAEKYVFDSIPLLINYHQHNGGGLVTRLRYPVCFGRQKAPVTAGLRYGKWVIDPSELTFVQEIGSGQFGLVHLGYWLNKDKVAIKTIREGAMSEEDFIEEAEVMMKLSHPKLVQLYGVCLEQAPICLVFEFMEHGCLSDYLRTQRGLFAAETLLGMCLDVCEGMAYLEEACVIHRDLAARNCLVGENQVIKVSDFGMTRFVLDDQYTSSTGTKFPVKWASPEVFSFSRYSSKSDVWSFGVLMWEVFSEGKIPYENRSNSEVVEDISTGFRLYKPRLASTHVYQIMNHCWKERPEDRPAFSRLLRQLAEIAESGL
In short: as §1

EGFR [5] = target: T1, EGFR; assay: Kinase selectivity ELISA at 1000 nM, EGFR; type: biochemical
In short: as §1

ErbB4 = ErbB4 (Homo sapiens, UniProt Q15303); assay: Kinase selectivity ELISA at 1000 nM, ErbB4; type: biochemical
In short: as §1

Row | SMILES | phosphorylation of BTK in TMD8 cells (BTK [1]) | cleavage of PARP and caspase 3 proteins (PARP and caspase 3) | IC50 (EGFR [2]) [µM] | levels of Rb, phosphorylated Rb, and cyclin D1 proteins [3] | apoptosis rate (TMD8 cells; 10 nM) [%] | apoptosis rate (TMD8 cells; 100 nM) [%] | apoptosis rate (TMD8 cells; 1000 nM) [%] | inhibition of the other kinases tested (panel of 35 kinases) | number of kinases with greater than 50% inhibition (panel of 35 kinases) | inhibition of ErbB2 (ErbB2) | selectivity for BTK than for EGFR (BTK [4]; IC50 EGFR vs IC50 BTK) | IC50 (BTK [4]; read-out: IC50 against BTK, ELISA-based kinase assay) [µM] | inhibition of ITK (ITK) | inhibition of EGFR (EGFR [5]) | inhibition of ErbB4 (ErbB4)
1 | CC#CC(=O)N1CCC[C@H]1c1nc(-c2ccc(C(=O)Nc3ccccn3)cc2)c2c(N)nccn12 [ACP-196, acalabrutinib] | effectively suppressed | – | – | – | – | – | – | – | – | – | – | – | – | – | –
2 | C=CC(=O)Nc1cccc(N2C(=O)OC(C)c3cnc(Nc4ccc(N5CCN(C)CC5)cc4OC)nc32)c1 (centres unmarked) [Compound 2, N-(3-(7-((2-methoxy-4-(4-methylpiperazin-1-yl)phenyl)amino)-4-methyl-2-oxo-2H-pyrimido[4,5-d][1,3]oxazin-1(4H)-yl)phenyl)acrylamide] | effectively suppressed | increased in a dose-dependent manner | 0.0474 | reduction | 44.46 | 57.95 | 69.46 | did not appreciably inhibit | seven | greater than 50% | greater than 6 fold | 0.007 | greater than 50% | greater than 50% | greater than 50%
3 | C=CC(=O)N1CCC[C@@H](n2nc(-c3ccc(Oc4ccccc4)cc3)c3c(N)ncnc32)C1 [ibrutinib] | effectively suppressed | – | – | – | – | – | – | – | – | – | – | – | – | – | –
